Measured values as given in ChEMBL document CHEMBL4354813, “Design, Synthesis, and Pharmacological Evaluation of Potent Positive Allosteric Modulators of the Glucagon-like Peptide-1 Receptor (GLP-1R)” (J Med Chem, 2020).
Active and inactive are the calls of the source. No cut-off for these calls is given here.

Experiments:
Assay type in all cases: functional, cell-based
[1] = biological target: T1, Glucagon-like peptide 1 receptor (Homo sapiens, UniProt P43220); assay: Positive allosteric modulator activity at human GLP-1R expressed in PSC-HEK293 cells in presence of EC20 level of GLP1(9-36)NH2 incubated for 30 mins by HTRF cAMP assay
T1 sequence (P43220 whole entry): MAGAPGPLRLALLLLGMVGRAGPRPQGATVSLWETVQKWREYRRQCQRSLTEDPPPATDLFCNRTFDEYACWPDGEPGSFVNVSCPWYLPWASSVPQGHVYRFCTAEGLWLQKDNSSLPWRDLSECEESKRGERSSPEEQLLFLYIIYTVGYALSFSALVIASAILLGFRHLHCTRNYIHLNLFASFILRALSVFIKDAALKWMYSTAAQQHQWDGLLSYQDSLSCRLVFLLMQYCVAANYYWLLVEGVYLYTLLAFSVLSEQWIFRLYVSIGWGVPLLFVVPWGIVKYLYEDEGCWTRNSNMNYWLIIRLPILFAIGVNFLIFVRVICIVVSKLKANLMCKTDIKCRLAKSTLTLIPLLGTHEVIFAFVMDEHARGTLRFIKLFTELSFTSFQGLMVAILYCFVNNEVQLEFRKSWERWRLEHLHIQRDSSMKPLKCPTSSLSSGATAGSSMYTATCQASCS
How it was run: (§1)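 Thaw-and-use PSC-HEK293 cells stably expressing human GLP-1R, 2000 cells/well in HBSS/20 mM HEPES/0.1% BSA with 2 mM IBMX. Enhancer format: compound dose-response plus fixed EC20 GLP1(9-36)NH2. Shift format: GLP1(9-36)NH2 dose-response plus 10 or 3 μM compound. 30 min at room temperature. EC50 from a 4-parameter logistic fit.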

[2] = biological target: T2, Gastric inhibitory polypeptide receptor (Homo sapiens) (UniProt P48546); assay: Activity at human GIPR expressed in PSC-HEK293 cells incubated for 30 mins by HTRF cAMP assay
T2 sequence (whole entry): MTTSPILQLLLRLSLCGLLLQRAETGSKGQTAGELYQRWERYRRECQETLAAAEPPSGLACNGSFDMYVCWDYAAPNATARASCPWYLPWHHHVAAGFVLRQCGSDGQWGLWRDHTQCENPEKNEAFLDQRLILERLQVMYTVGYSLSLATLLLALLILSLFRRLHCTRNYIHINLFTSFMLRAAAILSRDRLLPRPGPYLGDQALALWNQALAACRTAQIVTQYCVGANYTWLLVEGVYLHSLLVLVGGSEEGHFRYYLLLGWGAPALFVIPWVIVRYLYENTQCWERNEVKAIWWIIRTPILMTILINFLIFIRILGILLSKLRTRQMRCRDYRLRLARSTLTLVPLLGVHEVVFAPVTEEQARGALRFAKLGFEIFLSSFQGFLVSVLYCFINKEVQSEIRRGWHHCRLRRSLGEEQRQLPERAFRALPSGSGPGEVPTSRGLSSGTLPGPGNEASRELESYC

[3] = biological target: T1, Glucagon-like peptide 1 receptor; assay: Positive allosteric modulator activity at human GLP-1R expressed in PSC-HEK293 cells assessed as potentiation of GLP1(9-36)NH2-induced cAMP accumulation by measuring shift in EC50 of endogenous GLP1(9-36)NH2 at 10 uM incubated for 30 mins by HTRF cAMP assay relative to control
How it was run: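 Thawed frozen PSC-HEK293 cells stably expressing human GLP-1R, 2000 cells/well in HBSS/20 mM HEPES/0.1% BSA with 2 mM IBMX. Shift format: GLP1(9-36)NH2 dose-response with compound fixed at 10 or 3 µM; 30 min room temperature; cAMP by HTRF (665/620 nm ratio) after 1 h with lysis reagents; 4-parameter logistic fit; EC50 shift factor derived.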

[4] = biological target: T1, Glucagon-like peptide 1 receptor; assay: Activity at human GLP-1R expressed in PSC-HEK293 cells incubated for 30 mins by HTRF cAMP assay
HEK293 = assay: Effect on cAMP accumulation in parental HEK293 cells incubated for 30 mins by HTRF cAMP assay; conditions: Homo sapiens
[5] = biological target: Glucagon receptor (Homo sapiens) (UniProt P47871); assay: Activity at human GCGR expressed in PSC-HEK293 cells incubated for 30 mins by HTRF cAMP assay
Glucagon receptor (Homo sapiens), sequence (P47871 whole entry): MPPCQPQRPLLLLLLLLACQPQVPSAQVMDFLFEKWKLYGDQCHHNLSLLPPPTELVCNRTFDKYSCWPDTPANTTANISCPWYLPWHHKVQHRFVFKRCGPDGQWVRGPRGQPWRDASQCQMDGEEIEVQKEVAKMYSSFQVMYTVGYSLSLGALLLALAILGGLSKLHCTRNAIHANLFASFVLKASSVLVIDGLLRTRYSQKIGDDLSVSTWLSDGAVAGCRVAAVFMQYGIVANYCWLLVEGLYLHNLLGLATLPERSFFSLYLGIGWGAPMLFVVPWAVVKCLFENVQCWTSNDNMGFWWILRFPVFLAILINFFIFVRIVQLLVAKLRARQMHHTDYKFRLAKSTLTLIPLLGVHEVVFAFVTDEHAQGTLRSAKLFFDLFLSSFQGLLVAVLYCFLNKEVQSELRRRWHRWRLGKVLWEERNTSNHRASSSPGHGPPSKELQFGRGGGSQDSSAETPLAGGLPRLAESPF

[6] = biological target: T1, Glucagon-like peptide 1 receptor; assay: Positive allosteric modulator activity at GLP-1R in human 1.1B4 cells in presence of EC20 level of GLP1(9-36)NH2 incubated for 30 mins by HTRF cAMP assay relative to control
How it was run: (§2)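 Human pancreatic β-cell line 1.1B4, 20,000 cells/well cultured overnight, washed twice; compound concentration-response with fixed 10 nM GLP1(9-36)NH2, 30 min. cAMP by HTRF 665/620 ratio, normalised to buffer (1x HBSS, 0.1% BSA, 1 mM IBMX; 0%) and GLP-1(7-36)NH2 (100%); 4-parameter logistic fit.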

[7] = biological target: T1, Glucagon-like peptide 1 receptor; assay: Positive allosteric modulator activity at GLP-1R in human 1.1B4 cells in presence of EC20 level of GLP1(9-36)NH2 incubated for 30 mins by HTRF cAMP assay; conditions: read-out: EC50; how it was run: as §2
[8] = biological target: T1, Glucagon-like peptide 1 receptor; assay: Positive allosteric modulator activity at human GLP-1R expressed in PSC-HEK293 cells assessed as potentiation of oxyntomodulin-induced cAMP accumulation incubated for 30 mins by HTRF cAMP assay relative to control
How it was run: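 Counterscreen in HEK293 cells with recombinant receptor, 2000 cells/well, 2 mM IBMX, 30 min at room temperature. Compound tested with 10 nM oxyntomodulin (GLP-1R cells) or with GLP-1(9-36)NH2 in glucagon-receptor-overexpressing cells. cAMP read by HTRF at 665/620 nm.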

[9] = biological target: T1, Glucagon-like peptide 1 receptor; assay: Positive allosteric modulator activity at human GLP-1R expressed in PSC-HEK293 cells in presence of EC20 level of GLP1(9-36)NH2 incubated for 30 mins by HTRF cAMP assay relative to control
How it was run: as §1, with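 “temperature. HTRF cAMP read after 1 h lysis (665/620 nm).” for “temperature.”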

[10] = biological target: T3, Glucagon-like peptide 1 receptor (Mus musculus) (UniProt O35659); assay: Inhibition of 15 mM glucose-mediated increase in intracellular Ca2+ level in mouse MIN6-c4 cells at 0.12 to 30 uM by FLIPR assay relative to control
T3 sequence (whole entry): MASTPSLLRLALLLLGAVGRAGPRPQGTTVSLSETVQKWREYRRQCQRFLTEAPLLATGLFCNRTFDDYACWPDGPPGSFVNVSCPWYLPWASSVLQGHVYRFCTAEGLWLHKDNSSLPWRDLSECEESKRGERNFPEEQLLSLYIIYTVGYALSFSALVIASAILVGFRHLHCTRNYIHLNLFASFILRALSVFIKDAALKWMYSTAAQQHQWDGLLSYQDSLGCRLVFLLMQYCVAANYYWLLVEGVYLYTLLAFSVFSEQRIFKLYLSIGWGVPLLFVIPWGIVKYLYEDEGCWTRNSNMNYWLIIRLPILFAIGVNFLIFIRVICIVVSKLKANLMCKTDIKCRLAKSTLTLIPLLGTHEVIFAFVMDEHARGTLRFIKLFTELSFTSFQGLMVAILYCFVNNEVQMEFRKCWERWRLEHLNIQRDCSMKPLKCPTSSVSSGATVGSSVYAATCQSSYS

[11] = biological target: Glucagon receptor (Homo sapiens) (UniProt P47871); assay: Positive allosteric modulator activity at human GCGR expressed in PSC-HEK293 cells assessed as potentiation of GLP-1(9-36)NH2-induced cAMP accumulation incubated for 30 mins by HTRF cAMP assay relative to control
[12] = biological target: T1, Glucagon-like peptide 1 receptor; assay: Positive allosteric modulator activity at human GLP-1R expressed in PSC-HEK293 cells assessed as potentiation of GLP1(9-36)NH2-induced cAMP accumulation by measuring shift in EC50 of endogenous GLP1(9-36)NH2 at 3 uM incubated for 30 mins by HTRF cAMP assay relative to control
How it was run: as §1, with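 “temperature. HTRF cAMP read after 1 h lysis (665/620 nm).” for “temperature.”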

Row | Structure (SMILES) | EC50 [1] [nM] | Activity [2] | Ratio EC50 [3] | Activity [4] | Activity (HEK293) | Activity [5] | Emax [6] [%] | EC50 [7] [nM] | Activity [8] | Emax [9] [%] | inhibition [10] | Activity [11] | Ratio EC50 [12]
1 | CC(O)CCN1C[C@H]2c3c(c4ccccc4n3C(=O)OC(C)(C)C)C[C@@H](C1=O)N2C(=O)CC1CCC(F)(F)CC1 (stereo partly specified) | 1.5 | inactive | 3140 | inactive | inactive | inactive | 100 | 40 | inactive | 100 | Active | inactive | 526
2 | CC(C)(C)OC(=O)n1c2c(c3ccccc31)C[C@H]1C(=O)N3C[C@@H](CC(=O)O)C[C@H]3[C@@H]2N1C(=O)CC1CCC(F)(F)CC1 | 5 | inactive | 8190 | inactive | inactive | inactive | 102 | 130 | inactive | 100 | inactive | inactive | 2220
